The results in this text go back to ChEMBL document CHEMBL1123911, “Dopamine agonists: effects of charged and uncharged analogues of dopamine” (1987).

SMILES strings stand for the structures.

Experiment [1] is filed under the species Rattus norvegicus. The experiment in a line: Ability to inhibit the K+-induced release of [3H]acetylcholine in normal striatal slices at 30 uM. Type of experiment: functional. Also on record: scale not given: the % may be the effect or the level left. The essentials: (§1)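 Striatal slices in Krebs–Ringer bicarbonate with 0.6 mM ascorbic acid, 0.03 mM Na2EDTA and 11 mM glucose, gassed 95% O2/5% CO2, labelled 20 min with [3H]choline, then superfused at 0.5 mL/min. At 55 min, 12.5 mM K+ (Na+ lowered equimolarly) was applied for 10 min, with drug present from 10 min before. Scintillation counting gave fractional tritium release above spontaneous outflow, expressed as % of drug-free control.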

The species named for experiment [2] is Rattus norvegicus. The experiment in a line: Ability to inhibit the K+-induced release of [3H]Acetylcholine in dopamine depleted striatal slices at 30 uM. Format: functional. Also on record: scale not given: the % may be the effect or the level left. The method, boiled down:
as §1

For experiment [3], the species on record is Rattus norvegicus. The experiment in a line: Ability to inhibit the K+-induced release of [3H]acetylcholine in normal striatal slices at 1 uM. Type of experiment: functional. More on the design: scale not given: the % may be the effect or the level left. The essentials: (§2)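 Striatal slices in Krebs–Ringer bicarbonate with 0.6 mM ascorbic acid, 0.03 mM Na₂EDTA and 11 mM glucose, gassed with 95% O₂/5% CO₂. Slices were labelled 20 min with [³H]choline, then superfused at 0.5 mL/min. Drug was added 10 min before and during 12.5 mM K⁺ (Na⁺-compensated) for 10 min. K⁺-evoked fractional tritium release above baseline is given as % of drug-free control, ±SEM.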

The species named for experiment [4] is Rattus norvegicus. The experiment in a line: Inhibition of stimulation of [3H]- acetylcholine release in rat striatal tissue. Format: functional, Striatum. The method, boiled down: as §1
For experiment [5], the species on record is Rattus norvegicus. The experiment in a line: Ability to inhibit the K+-induced release of [3H]acetylcholine in dopamine depleted striatal slices at 0.1 uM. Format: functional. More on the design: scale not given: the % may be the effect or the level left. The method, boiled down:
as §2

For experiment [6], the species on record is Rattus norvegicus. The experiment in a line: Ability to inhibit the K+-induced release of [3H]acetylcholine in normal striatal slices at 0.1 uM. Format: functional. Also on record: scale not given: the % may be the effect or the level left. The essentials: as §2
The species named for experiment [7] is Rattus norvegicus. The experiment in a line: Ability to inhibit the K+-induced release of [3H]Acetylcholine in normal striatal slices at 60 uM. Type of experiment: functional. More on the design: scale not given: the % may be the effect or the level left. The essentials:
as §2

`C[S+](C)CC(O)c1ccc(O)c(O)c1.[I-]` (stereo not given): in the experiment listed under Rattus norvegicus [1], the Control is given as 113%.

In the case of `C[Se]CCc1ccc(O)c(O)c1`, the Control in the experiment listed under Rattus norvegicus [1] is 95%.

As for `C[Se+](C)CCc1ccc(O)c(O)c1.[I-]`, the Control came to 47% in the experiment listed under Rattus norvegicus [2] and 57% in the experiment listed under Rattus norvegicus [1].

For `C[S+](C)CCc1ccc(O)c(O)c1.[I-]`, the Control amounted to 61% in the experiment listed under Rattus norvegicus [2] and 50% in the experiment listed under Rattus norvegicus [1].

The compound `CS(=O)(=O)CCc1ccc(O)c(O)c1` yielded a Control in the experiment listed under Rattus norvegicus [1] of 122%.

For `C[N+]1(C)CCc2cccc3c2[C@H]1Cc1ccc(O)c(O)c1-3`, in the experiment listed under Rattus norvegicus [3], the Control was 59%.

The Inhibition is the change of the read-out against control, counted positive when it falls. As for `CSCCc1ccc(O)c(O)c1`, the Control in the experiment filed under Rattus norvegicus [2] stood at 100%; in the experiment filed under Rattus norvegicus [1], 82%. Further, the Inhibition in the experiment listed under Rattus norvegicus [4] was 18%.

Turning to `C[S+]([O-])CCc1ccc(O)c(O)c1` (stereo not given), the Control in the experiment filed under Rattus norvegicus [1] is given as 101%.

Take `C[N+](C)(C)CCc1ccc(O)c(O)c1.[I-]`: the figures for the Control in the experiment filed under Rattus norvegicus [2] and in the experiment filed under Rattus norvegicus [1] were 53% and 52%, respectively.

Turning to `CN1CCc2cccc3c2[C@H]1Cc1ccc(O)c(O)c1-3` [APOMORPHINE], the Control in the experiment filed under Rattus norvegicus [5] was found to be 56%; in the experiment filed under Rattus norvegicus [6] it was 60%.

On to `NCCc1ccc(O)c(O)c1` [DOPAMINE], for which the Control in the experiment listed under Rattus norvegicus [3] is given as 70%; in the experiment filed under Rattus norvegicus [1] it was 40%.

Take `NC[C@H](O)c1ccc(O)c(O)c1` [NOREPINEPHRINE]: the Control is on record as 101% in the experiment listed under Rattus norvegicus [1] and 85% in the experiment filed under Rattus norvegicus [7].
